The source made the active and inactive calls. The rule behind the calls is not given here.
What was measured:
[1] = Log distribution coefficient between 1-octanol and aqueous buffer at pH of 9.2.; type: physicochemical; settings: 1-octanol/aqueous buffer, pH 9.2
[2] = Log distribution coefficient between 1-octanol and aqueous buffer at pH of 7.4.; type: physicochemical; settings: 1-octanol/aqueous buffer, pH 7.4
[3] = target: Histamine H2 receptor (Cavia porcellus) (UniProt P47747); experiment: Antagonistic activity against histamine H2 receptor from guinea pig atrium; type: functional, tissue-based; settings: Cardiac atrium
Histamine H2 receptor (Cavia porcellus), sequence (P47747 whole entry): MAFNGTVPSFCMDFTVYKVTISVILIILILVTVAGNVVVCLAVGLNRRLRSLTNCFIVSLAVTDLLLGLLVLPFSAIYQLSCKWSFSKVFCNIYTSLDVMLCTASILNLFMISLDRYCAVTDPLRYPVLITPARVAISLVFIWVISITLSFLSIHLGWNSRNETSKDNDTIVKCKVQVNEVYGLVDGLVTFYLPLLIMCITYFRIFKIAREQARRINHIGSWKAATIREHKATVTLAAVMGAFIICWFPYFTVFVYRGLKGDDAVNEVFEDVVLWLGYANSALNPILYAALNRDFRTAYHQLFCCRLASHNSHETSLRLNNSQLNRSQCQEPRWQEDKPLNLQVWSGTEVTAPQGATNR

[4] = tested on: Canis familiaris; experiment: Acid antisecretory activity against pentagastrin-stimulated Heidenhain pouch dogs after intravenous administration; type: functional; settings: Canis lupus familiaris, read-out: ID50 (the source's name)
How it was run: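 Fasted, unanesthetized Heidenhain pouch dogs received a continuous pentagastrin infusion into a superficial leg vein at a near-maximal acid-stimulating dose. Gastric juice was collected at 30-min intervals, ten collections per dog. Acid was titrated on 1.0 mL to pH 7.4 with 0.1 N NaOH. Compound or vehicle was given iv at 90 min. ID50 came from linear regression of log dose on percent inhibition in n dogs.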

[5] = tested on: Canis familiaris; experiment: Acid antisecretory activity against pentagastrin-stimulated Heidenhain pouch dogs at a dose of 10 mg/kg after intravenous administration; type: functional, Canis lupus familiaris
How it was run: (§1)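 Pentagastrin was infused iv into a leg vein of fasted, conscious Heidenhain pouch dogs to give near-maximal acid output. Juice was collected every 30 min, ten collections in all, and acid was titrated (1.0 mL to pH 7.4, 0.1 N NaOH). The single iv dose was given at 90 min. Percent inhibition was the lowest post-dose acid output compared with the mean output just before dosing.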

[6] = target: Histamine H2 receptor (Cavia porcellus) (UniProt P47747); experiment: Antagonistic activity against histamine H2 receptor from guinea pig atrium; activity KB (Dissociation Constant) is negative; type: functional, tissue-based; settings: Cardiac atrium
[7] = tested on: Canis familiaris; experiment: Acid antisecretory activity against pentagastrin-stimulated Heidenhain pouch dogs at a dose of 25 mg/kg after intravenous administration; type: functional, Canis lupus familiaris; how it was run: as §1
[8] = pKa ([…] constant) value at a physiological pH of 7.4; type: physicochemical; settings: pH 7.4
How it was run: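 Ionisation constants taken as the observed pH1/2 from titration at 23 °C. The dihydrochloride salts were titrated in water, and the free bases in 1:1 methanol–water.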

[9] = Log distribution coefficient between 1-octanol and aqueous buffer at specified pH of 9.2.; settings: 1-octanol/aqueous buffer, pH 9.2
[10] = target: Histamine H1 receptor (Cavia porcellus) (UniProt P31389); experiment: Relative antagonistic activity against Histamine H1 receptor
Histamine H1 receptor (Cavia porcellus), sequence (P31389 whole entry): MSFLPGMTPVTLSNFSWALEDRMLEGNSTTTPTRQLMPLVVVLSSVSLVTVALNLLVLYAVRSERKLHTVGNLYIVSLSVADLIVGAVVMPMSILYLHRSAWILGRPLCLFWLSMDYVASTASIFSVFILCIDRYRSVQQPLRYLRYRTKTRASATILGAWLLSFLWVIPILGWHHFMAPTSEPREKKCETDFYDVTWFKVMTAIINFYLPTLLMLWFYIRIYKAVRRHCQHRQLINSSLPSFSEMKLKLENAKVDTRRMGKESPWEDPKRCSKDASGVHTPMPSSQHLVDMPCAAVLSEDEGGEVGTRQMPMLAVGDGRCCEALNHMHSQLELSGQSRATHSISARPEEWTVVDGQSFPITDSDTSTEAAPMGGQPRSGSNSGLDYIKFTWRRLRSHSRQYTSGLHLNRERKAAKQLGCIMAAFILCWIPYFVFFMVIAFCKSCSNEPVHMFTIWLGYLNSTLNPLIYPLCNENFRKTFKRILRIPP

[11] = tested on: Canis familiaris; experiment: Acid antisecretory activity against pentagastrin-stimulated Heidenhain pouch dogs at a dose of 23 mg/kg after intravenous administration; type: functional, Canis lupus familiaris; how it was run: as §1
[12] = tested on: Canis familiaris; experiment: Acid antisecretory activity against pentagastrin-stimulated Heidenhain pouch dogs at a dose of 5 mg/kg after intravenous administration; type: functional, Canis lupus familiaris; how it was run: as §1
[13] = target: Histamine H1 receptor (Cavia porcellus) (UniProt P31389); experiment: Relative antagonistic activity against Histamine H1 receptor, NA is Inactive

With CCNc1cc(-c2n[nH]c(N)n2)ccn1 the logD [1] was 0.97, the logD [2] was 1.13 and the Kb [3] was 235 nM. It also gave an ED50 [4] of 0.87 mg/kg.

For Nc1n[nH]c(-c2cccnc2)n1, the Max inhibition [5] was 22%, the KB [6] was “inactive” and the Max inhibition [7] was 11%.

For Nc1n[nH]c(Cc2ccncc2)n1, the Max inhibition [5] was 26%, the KB [6] was “inactive” and the Max inhibition [7] was 30%.

With CN/C(=N\CCSCc1nc[nH]c1C)NC#N [CIMETIDINE] the pKa [8] was 7.02, the logD [1] was 0.4 and the logD [9] was 0.54. The ED50 [4] was 1.02 mg/kg.

In the case of CN(C)CCN(Cc1ccccc1)c1ccccc1, the Relative activity [10] is reported as 1.

Nc1n[nH]c(-c2ccncc2)n1 gave a Max inhibition [5] of 43%, a Max inhibition [11] of 73% and a Kb [3] of 41900 nM.

Nc1cc(-c2n[nH]c(N)n2)ccn1 showed a logD [1] of -0.06, a logD [2] of 0.11 and a Kb [3] of 2220 nM. It also gave an ED50 [4] of 2.35 mg/kg.

In the case of c1ccc(CN(CCc2c[nH]cn2)Cc2ccccc2)cc1, the Relative activity [10] is reported as 0.01.

Compound c1ccc(CN(CC2=NCCN2)c2ccccc2)cc1 has a Relative activity [10] greater than 1.

For Nc1n[nH]c(-c2ccccn2)n1, the Max inhibition [5] was 0%, the KB [6] was “inactive” and the Max inhibition [12] was 0%.

With Nc1n[nH]c(Cc2ccccn2)n1 the Max inhibition [5] was 0%, the KB [6] was “inactive” and the Max inhibition [12] was 18%.

c1ccc(CN(Cc2c[nH]cn2)c2ccccc2)cc1 gave a Relative activity [10] greater than 0.5.

For Nc1n[nH]c(Cc2cccnc2)n1, the Max inhibition [5] was 0% and the KB [6] was “inactive”.

In the case of CN(C)CCN(Cc1ccccc1)Cc1ccccc1, the Activity [13] is reported as “inactive”.

From ChEMBL document CHEMBL1122301, “Bioisosteric design of conformationally restricted pyridyltriazole histamine H2-receptor antagonists” (J Med Chem, 1983)
